From ChEMBL document CHEMBL1921684, “Targeting zymogen activation to control the matriptase-prostasin proteolytic cascade” (J Med Chem, 2011)
Calls of active or inactive are those of the source. The rule behind the calls is not given here.

Key:
[1] = molecular target: T1, Suppressor of tumorigenicity 14 protein (Homo sapiens) (UniProt Q9Y5Y6); assay: Inhibition of acid-induced matriptase activation in human 184A1N4 cells using mAb M69 at 5 uM by cell-based ELISA like assay
T1 sequence (whole entry): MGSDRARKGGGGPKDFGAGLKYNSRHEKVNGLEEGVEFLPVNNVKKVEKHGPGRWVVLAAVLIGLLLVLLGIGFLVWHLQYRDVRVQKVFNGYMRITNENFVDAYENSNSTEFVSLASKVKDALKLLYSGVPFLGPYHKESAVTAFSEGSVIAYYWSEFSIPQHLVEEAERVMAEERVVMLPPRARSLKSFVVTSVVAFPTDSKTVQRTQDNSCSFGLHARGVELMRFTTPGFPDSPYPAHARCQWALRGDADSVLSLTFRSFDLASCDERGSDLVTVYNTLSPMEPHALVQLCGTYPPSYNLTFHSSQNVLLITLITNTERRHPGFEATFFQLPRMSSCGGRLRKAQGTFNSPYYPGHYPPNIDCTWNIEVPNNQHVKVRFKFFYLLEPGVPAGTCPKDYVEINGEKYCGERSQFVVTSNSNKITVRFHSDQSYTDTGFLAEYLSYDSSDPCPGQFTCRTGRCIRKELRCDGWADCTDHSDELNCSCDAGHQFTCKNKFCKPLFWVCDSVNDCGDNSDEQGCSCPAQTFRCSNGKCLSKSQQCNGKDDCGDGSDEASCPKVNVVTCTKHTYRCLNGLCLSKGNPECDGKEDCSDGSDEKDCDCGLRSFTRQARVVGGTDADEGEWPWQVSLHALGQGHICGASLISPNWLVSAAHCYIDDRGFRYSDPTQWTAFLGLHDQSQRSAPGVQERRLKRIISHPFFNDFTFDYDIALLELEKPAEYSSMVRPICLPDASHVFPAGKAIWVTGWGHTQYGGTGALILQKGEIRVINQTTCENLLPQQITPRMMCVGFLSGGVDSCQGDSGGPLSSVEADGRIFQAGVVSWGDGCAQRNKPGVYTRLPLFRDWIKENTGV
Outline: (§1)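 184 A1N4 cells seeded at 8×10^4 cells/well 24 h ahead. Compound in pH 6.0 sodium phosphate buffer, 30 min at 4 °C, then 20 min at room temperature. Cells fixed in 4% formaldehyde with 0.1% Triton for 20 min. Activated matriptase detected with mAb M69, HRP anti-mouse IgG and TMB; A450. […] Screening used 5 μM final per compound in 1% DMSO.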

[2] = molecular target: T1, Suppressor of tumorigenicity 14 protein (Homo sapiens); assay: Inhibition of acid-induced matriptase activation in human 184A1N4 cell homogenate using mAb M69 after 30 mins by Western blot analysis
Outline: (§2)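 Insoluble fraction of 184 A1N4 cell homogenates (made in PBS, collected by centrifugation) preincubated with compound in 150 mM sodium phosphate pH 6.0 for 30 min at 4 °C. Activation then induced for 20 min at room temperature. Non-reduced, unboiled samples run on 7.5% SDS-PAGE. Immunoblot probed with mAb M24 (total matriptase) or M69 (activated matriptase); chemiluminescent detection; triplicate.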

[3] = molecular target: T1, Suppressor of tumorigenicity 14 protein (Homo sapiens); assay: Inhibition of acid-induced matriptase activation in human 184A1N4 cells assessed as enzyme-HAI-1 complex using mAb M24 at 5 uM after 30 mins by Western blotting; format: cell-based
Outline: (§3)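 Intact 184 A1N4 cells pre-treated with compound in 150 mM sodium phosphate pH 6.0 for 30 min at 4 °C, then held 20 min at room temperature to drive activation. PBS served as non-activation control and buffer alone as activation control. Cells lysed in PBS with 1 mM DTNB and 1% Triton X-100. Non-reduced, unboiled lysates run on 7.5% SDS-PAGE. Blots probed with M24 (70-kDa latent form, 120-kDa matriptase-HAI-1 complex) or M69 (activated matriptase); triplicate.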

[4] = molecular target: T2, Suppressor of tumorigenicity 14 protein (Homo sapiens, UniProt Q9Y5Y6); assay: Inhibition of acid-induced matriptase activation in human 184A1N4 cells using mAb M69 by cell-based ELISA like assay; outline: as §1
T2 sequence (Q9Y5Y6 whole entry): T1 sequence (whole entry)

[5] = molecular target: T1, Suppressor of tumorigenicity 14 protein (Homo sapiens); assay: Inhibition of acid-induced matriptase activation in human 184A1N4 cell homogenate using mAb M24 after 30 mins by Western blot analysis; outline: as §2
[6] = molecular target: T1, Suppressor of tumorigenicity 14 protein (Homo sapiens); assay: Inhibition of acid-induced matriptase-mediated prostasin activation in human HaCaT cells assessed as decrease in prostatin-HAI-1 complex after 30 mins by Western blot analysis; format: cell-based
Outline: (§4)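 HaCaT keratinocytes (DMEM, 10% FBS) incubated with compound in phosphate buffer pH 6.0 for 30 min at 4 °C, then 20 min at room temperature. Controls were PBS (no activation) and buffer alone. Lysates run non-reduced on 7.5% SDS-PAGE. Immunoblots probed with M24 (total matriptase), M69 (activated matriptase) and a polyclonal anti-prostasin antibody detecting the prostasin-HAI-1 complex.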

[7] = molecular target: T1, Suppressor of tumorigenicity 14 protein (Homo sapiens); assay: Inhibition of acid-induced matriptase activation in human HaCaT cells using mAb M69 after 30 mins by Western blot analysis; format: cell-based; outline: as §4
[8] = molecular target: T1, Suppressor of tumorigenicity 14 protein (Homo sapiens); assay: Inhibition of acid-induced matriptase activation in human 184A1N4 cells assessed as decrease in 120 kDa enzyme-HAI-1 complex using mAb M69 after 30 mins by Western blotting; format: cell-based; outline: as §3
[9] = molecular target: T1, Suppressor of tumorigenicity 14 protein (Homo sapiens); assay: Inhibition of acid-induced matriptase activation in human 184A1N4 cells assessed as decrease in 120 kDa enzyme-HAI-1 complex using mAb M24 at 5 uM after 30 mins by Western blotting relative to untreated control; format: cell-based; outline: as §3
[10] = molecular target: T1, Suppressor of tumorigenicity 14 protein (Homo sapiens); assay: Inhibition of acid-induced matriptase activation in human HaCaT cells using mAb M24 after 30 mins by Western blot analysis; format: cell-based; outline: as §4
[11] = molecular target: T1, Suppressor of tumorigenicity 14 protein (Homo sapiens); assay: Inhibition of acid-induced matriptase activation in human 184A1N4 cells assessed as increase in 70 kDa latent matriptase using mAb M24 after 30 mins by Western blotting; format: cell-based; outline: as §3
[12] = molecular target: T1, Suppressor of tumorigenicity 14 protein (Homo sapiens); assay: Inhibition of acid-induced matriptase activation in human 184A1N4 cells assessed as decrease in 120 kDa enzyme-HAI-1 complex using mAb M24 after 30 mins by Western blotting relative to untreated control; format: cell-based; outline: as §3
[13] = molecular target: T1, Suppressor of tumorigenicity 14 protein (Homo sapiens); assay: Inhibition of acid-induced matriptase activation in human 184A1N4 cells assessed as increase in 70 kDa latent matriptase using mAb M24 at 5 uM after 30 mins by Western blotting; format: cell-based; outline: as §3
[14] = molecular target: T1, Suppressor of tumorigenicity 14 protein (Homo sapiens); assay: Inhibition of acid-induced matriptase activation in human 184A1N4 cells using mAb M69 after 20 mins by cell-based ELISA-like assay; outline: as §1
[15] = molecular target: T1, Suppressor of tumorigenicity 14 protein (Homo sapiens); assay: Inhibition of acid-induced matriptase activation in human 184A1N4 cells using mAb M24 after 20 mins by Western blotting; format: cell-based; outline: as §3
[16] = molecular target: T1, Suppressor of tumorigenicity 14 protein (Homo sapiens); assay: Inhibition of acid-induced matriptase activation in human 184A1N4 cells using mAb M69 after 20 mins by Western blotting; format: cell-based; outline: as §3

inhibition [2]	IC50 [4]	inhibition [5]	inhibition [8]	Compound	other results
Dose-dependent effect	9.8 µM	Dose-dependent effect		O=C(C1=C(O)C(=O)N(c2nccs2)C1c1cccs1)c1cccs1 (stereo unspecified)	inhibition [1]: Active; inhibition [3]: Active
Dose-dependent effect	21.8 µM	Dose-dependent effect		Cc1nc(N2C(=O)C(O)=C(C(=O)c3ccccc3)C2c2cccs2)sc1C (stereo unspecified)	
Dose-dependent effect	2.6 µM	Dose-dependent effect	Active	Cc1nc(N2C(=O)C(O)=C(C(=O)c3cccs3)C2c2cccs2)sc1C (stereo unspecified)	inhibition [6]: Dose-dependent effect; inhibition [7]: Dose-dependent effect; inhibition [9]: Active; inhibition [10]: Dose-dependent effect; inhibition [11]: Dose-dependent effect; inhibition [12]: Dose-dependent effect; inhibition [13]: Active
				[Cl-].[Na+]	inhibition [14]: Dose-dependent effect; inhibition [15]: Dose-dependent effect; inhibition [16]: Dose-dependent effect
Dose-dependent effect	7 µM	Dose-dependent effect	Active	Cc1nc(N2C(=O)C(O)=C(C(=O)c3cccs3)C2c2ccccc2)sc1C (stereo unspecified)	
